Measured values taken from ChEMBL document CHEMBL1155802, “Synthesis, DNA binding, and cytotoxic evaluation of new analogs of diallyldisulfide, an active principle of garlic” (Bioorg Med Chem, 2008).
pIC50: −log10 of the molar value.

Experiments:
Hepatocyte = assay: Cytotoxicity against rat primary hepatocytes after 24 hrs by MTT assay; format: cell-based
Method in brief: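 Hepatocytes were isolated from rat liver and cultured in DMEM with 10% FBS at 37 °C under 5% CO2/[…]. Cells were seeded at 1×10^5 cells/ml and exposed to analog at 1–1000 µM for 24 h. MTT was then added for 4 h, formazan was dissolved in DMSO, and A540 was read. Each dose was run in triplicate, and IC50 was derived from mean OD versus concentration curves.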

Rattus norvegicus [1] = assay: Decrease in hepatic cholesterol level in hypercholesterolemic Wistar rat at 20 mg/kg, po for 1 week with diet; format: functional
Method in brief: (§1)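 Adult male Wistar rats (100–120 g) were used, six per group. They received 5% cholesterol diet for 1 week, then cholesterol-rich diet plus compound at 20 mg/Kgwt, as a suspension in water, po, during week 2. Controls were saline-fed and cholesterol-only groups. Hepatic and serum cholesterol and triglycerides were measured by enzymatic assays. Values are mean ± SE from duplicate assays, compared with the hypercholesterolemic group.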

Rattus norvegicus [2] = assay: Decrease in serum cholesterol level in hypercholesterolemic Wistar rat at 20 mg/kg, po for 1 week with diet; format: functional; method in brief: as §1
Rattus norvegicus [3] = assay: Decrease in hepatic triglyceride level in hypercholesterolemic Wistar rat at 20 mg/kg, po for 1 week with diet; format: functional; method in brief: as §1
Rattus norvegicus [4] = assay: Decrease in serum triglyceride level in hypercholesterolemic Wistar rat at 20 mg/kg, po for 1 week with diet; format: functional; method in brief: as §1
DNA [5] = assay: Binding affinity to calf thymus DNA assessed as melting temperature at pH 7.4 by thermal denaturation assay; format: nucleic-acid assay; details: Bos taurus
DNA [6] = assay: Binding affinity to calf thymus DNA assessed as change in melting temperature by thermal denaturation assay; format: nucleic-acid assay; details: Bos taurus
[7] = Binding affinity to AT(d(AT)10) oligonucleotide assessed as melting temperature at pH 7.4 by thermal denaturation assay
[8] = Binding affinity to AT(d(AT)10) oligonucleotide assessed as change in melting temperature by thermal denaturation assay
[9] = Binding affinity to GC(d(GC)7) oligonucleotide assessed as melting temperature at pH 7.4 by thermal denaturation assay
[10] = Binding affinity to GC(d(GC)7) oligonucleotide assessed as change in melting temperature by thermal denaturation assay
[11] = Binding affinity to GC(d(GC)7) oligonucleotide assessed as binding constant at DNA melting temperature at 12.5 uM
Method in brief: (§2)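 Binding constants came from absorbance at 260 nm versus temperature, 25 to 100 °C at 1 °C/min. Conditions were 20 mM sodium phosphate pH 7.4, 100 mM NaCl, 2.5 μM DNA (bp) and a saturating 12.5 μM analog.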

DNA [12] = assay: Binding affinity to calf thymus DNA assessed as binding constant at DNA melting temperature at 12.5 uM; format: nucleic-acid assay; details: Bos taurus; method in brief: as §2

Compound | pIC50 (Hepatocyte) | Activity (Rattus norvegicus [1]) | Activity (Rattus norvegicus [2]) | Activity (Rattus norvegicus [3]) | Activity (Rattus norvegicus [4]) | Tm (DNA [5]) | ΔTm (DNA [6]) | Tm [7] | ΔTm [8] | Tm [9] | ΔTm [10] | K [11] | K (DNA [12])
Brc1ccc(/C=C/CSSC/C=C/c2ccc(Br)cc2Br)c(Br)c1 | 3.56 | 2.12 mg/dL | 41.61 mg/dL | 21.79 mg/dL | 34.65 mg/dL | 81 °C | 8 °C | 50 °C | -2 °C | 93 °C | 6 °C | – | –
FC(F)(F)c1ccc(/C=C/CSSC/C=C/c2ccc(C(F)(F)F)cc2)cc1 | 3.85 | 2.12 mg/dL | 42.69 mg/dL | 20.57 mg/dL | 35.09 mg/dL | 78 °C | 5 °C | 52 °C | 0 °C | 91 °C | 4 °C | – | –
Clc1ccc(/C=C/CSSC/C=C/c2ccc(Cl)cc2Cl)c(Cl)c1 | 3.46 | 2.04 mg/dL | 42.15 mg/dL | 20.61 mg/dL | 34.65 mg/dL | 81 °C | 8 °C | 51 °C | -1 °C | 93 °C | 6 °C | – | –
CC[C@H](C)C(=O)O[C@H]1C[C@@H](C)C=C2C=C[C@H](C)[C@H](CC[C@@H]3C[C@@H](O)CC(=O)O3)[C@H]21 [LOVASTATIN] | – | 1.6 mg/dL | 36.21 mg/dL | 17.35 mg/dL | 31.98 mg/dL | – | – | – | – | – | – | – | –
Brc1ccccc1/C=C/CSSC/C=C/c1ccccc1Br | 3.44 | 2.07 mg/dL | 41.07 mg/dL | 21.41 mg/dL | 35.54 mg/dL | 80 °C | 7 °C | 52 °C | 0 °C | 92 °C | 5 °C | – | –
C=CCS[S+]([O-])CC=C (configuration not stated) [ALLICIN] | – | 2.15 mg/dL | 42.69 mg/dL | 20.34 mg/dL | 36.86 mg/dL | – | – | – | – | – | – | – | –
Clc1ccccc1/C=C/CSSC/C=C/c1ccccc1Cl | 3.37 | 1.87 mg/dL | 37.29 mg/dL | 19.28 mg/dL | 32.87 mg/dL | 81 °C | 8 °C | 49 °C | -3 °C | 93 °C | 6 °C | 6.9 ×10⁶ /M | 4.03 ×10⁵ /M
O=[N+]([O-])c1ccc(/C=C/CSSC/C=C/c2ccc([N+](=O)[O-])cc2)cc1 | 3.47 | 1.97 mg/dL | 38.37 mg/dL | 19.8 mg/dL | 33.32 mg/dL | 80 °C | 7 °C | 52 °C | 0 °C | 94 °C | 7 °C | – | –
Fc1ccc(/C=C/CSSC/C=C/c2ccc(F)cc2)cc1 | 3.81 | 2.07 mg/dL | 42.15 mg/dL | 21.03 mg/dL | 35.54 mg/dL | 79 °C | 6 °C | 51 °C | -1 °C | 92 °C | 5 °C | – | –
